# Results from ChEMBL document CHEMBL4825701, “New antiparasitic flexible triaryl diamidines, their prodrugs and aza analogues: Synthesis, in vitro and in vivo biological evaluation, and molecular modelling studies” (Eur J Med Chem, 2021).
# Calls of active or inactive are those of the source. The rule behind the calls is not given here.
# Tests used:
# [1] = test system: L6; experiment: Cytotoxicity against rat L6 cells by Alamar blue assay; assay type: cell-based
# Outline: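 L6 rat myoblasts were run by the same Alamar Blue protocol as the trypanosome assay. Seven 3-fold serial dilutions were incubated 72 h at 37 °C, 5% CO₂, followed by 2–4 h with dye.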
# [2] = Selectivity index, ratio of IC50 for cytotoxicity against rat L6 cells to IC50 for antitrypanosomal activity against Trypanosoma brucei rhodesiense STIB900; assay type: toxicity, cell-based; conditions: read-out: Selectivity Index
# Outline: (§1)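 SI = IC50(L6)/IC50(parasite): K1 P. falciparum for the antiplasmodial index, T. b. rhodesiense STIB900 for the antitrypanosomal index. L6 rat myoblasts were run as in the trypanosome assay: MEM with 2-mercaptoethanol and 15% heat-inactivated horse serum, seven 3-fold serial dilutions, 72 h at 37 °C in 5% CO2.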
# [3] = test system: Poly(dA-dT)oligonucleotide
# [4] = Selectivity index, ratio of IC50 for cytotoxicity against rat L6 cells to IC50 for antiplasmodial activity against chloroquine and pyrimethamine resistant Plasmodium falciparum K1 infected in human red blood cells; assay type: toxicity, cell-based; conditions: read-out: Selectivity Index; outline: as §1
# [5] = test system: Trypanosoma brucei rhodesiense; experiment: Antitrypanosomal activity against bloodstream form of Trypanosoma brucei rhodesiense STIB900 infected in mouse assessed as reduction in parasitemia by measuring time taken to cure at 5 mg/kg, ip measured up to 60 days (reference value: 11 days); assay type: functional; conditions: time day <=60
# [6] = test system: Plasmodium falciparum; experiment: Antiplasmodial activity against chloroquine and pyrimethamine resistant Plasmodium falciparum K1 infected in human erythrocytes assessed as reduction in [3H]hypoxanthine incorporation measured after 24 hrs by liquid scintillation counting method; assay type: functional, organism-based
# [7] = test system: Poly(dA-dT)oligonucleotide; experiment: Binding affinity to poly (dA-dT) (unknown origin) by circular dichroism spectroscopy; assay type: nucleic-acid assay
# [8] = test system: Trypanosoma brucei rhodesiense; experiment: Antitrypanosomal activity against Trypanosoma brucei rhodesiense STIB900 measured after 72 hrs by alamar blue dye based fluorimetry analysis; assay type: functional, organism-based; conditions: STIB900, 72 h
# [9] = test system: Trypanosoma brucei rhodesiense; experiment: Antitrypanosomal activity against Trypanosoma brucei rhodesiense STIB900 infected in mouse assessed as reduction in parasitemia by measuring time taken to cure at 25 mg/kg, po measured up to 60 days (reference value: 11 days); assay type: functional; conditions: time day <=60
Compound,IC50 [1],selectivity ratio [2],ΔTm [3],selectivity ratio [4],Time [5],IC50 [6],Activity [7],IC50 [8],Time [9]
N=C(N)c1ccc(Cc2ccc(-c3ccc(C(=N)N)cc3)nc2)cc1,18.1 µM,441,1 °C,1620,>60 days,0.0112 µM,inactive,0.041 µM,
N=C(N)c1ccc(Cc2ccc(Cc3ccc(C(=N)N)cc3)o2)cc1,25 µM,930,2.25 °C,1390,18.75 days,,,0.027 µM,
CO/N=C(\N)c1cccc(Cc2ccc(-c3ccc(/C(N)=N\OC)cc3)cc2)c1,34.8 µM,2.1,,3.7,,> 9.5 µM,,16.6 µM,13 days
N=C(N)c1ccc(-c2ccc(-c3ccc(C(=N)N)cc3)o2)cc1 [FURAMIDINE],,,,,24 days,,,,
N=C(N)c1ccc(Cc2ccc(-c3ccc(C(=N)N)cc3)cc2)cc1,4 µM,54.8,9 °C,1330,22 days,0.003 µM,,0.073 µM,
N=C(N)c1ccc(Cc2ccc(Cc3ccc(C(=N)N)cc3)cc2)cc1,19.4 µM,269,1 °C,970,16.25 days,0.023 µM,,0.072 µM,
N=C(N)c1ccc(Oc2cccc(Oc3ccc(C(=N)N)cc3)n2)cc1,99.3 µM,263,1.25 °C,307,,0.323 µM,,0.378 µM,
CO/N=C(\N)c1cccc(Cc2ccc(Cc3ccc(/C(N)=N\OC)cc3)cc2)c1,32.3 µM,1.7,,> 3.4,,> 9.5 µM,,18.7 µM,9.2 days
CO/N=C(\N)c1ccc(-c2ccc(Oc3ccc(/C(N)=N\OC)cc3)nc2)cc1,91 µM,6.3,,9.7,,,,14.4 µM,
N=C(N)c1ccc(Cc2ccc(Cc3cccc(C(=N)N)c3)cc2)cc1,28.3 µM,1890,0.5 °C,1230,15.5 days,,,0.015 µM,
N=C(N)c1ccc(-c2ccc(Cc3cccc(C(=N)N)c3)cc2)cc1,2 µM,57.1,8.5 °C,64.5,22.75 days,0.031 µM,,0.035 µM,
CO/N=C(/N)c1ccc(Cc2ccc(Cc3ccc(/C(N)=N\OC)cc3)cc2)cc1,37.3 µM,,,> 3.9,,> 9.5 µM,,12.6 µM,
CO/N=C(\N)c1ccc(Oc2cccc(Oc3ccc(/C(N)=N\OC)cc3)n2)cc1,117 µM,4.5,,12.3,,,,26.1 µM,
N=C(N)c1ccc(Oc2ccc(-c3ccc(C(=N)N)cc3)cn2)cc1,2.1 µM,191,17.8 °C,525,>45.5 days,,inactive,0.011 µM,
N=C(N)c1ccc(OCCCCCOc2ccc(C(=N)N)cc2)cc1 [PENTAMIDINE],,,,,20 days,,,,
CN(C)CCCC(=O)O/N=C(\N)c1ccc(Cc2ccc(-c3ccc(/C(N)=N\OC(=O)CCCN(C)C)cc3)cc2)cc1,1.1 µM,10.5,,6,,0.183 µM,,0.105 µM,7 days
